Data taken from ChEMBL document CHEMBL1671779, “In vivo trypanosomicidal activity of imidazole- or pyrazole-based benzo[g]phthalazine derivatives against acute and chronic phases of Chagas disease” (J Med Chem, 2011).
Calls of active or inactive are those of the source.

Experiments:
Mus musculus [1] = assay: Toxicity in BALB/c mouse assessed as mortality at 5 mg/kg, ip; assay type: organism-based; design: dose 5 mg/kg, route intraperitoneal; conditions: in vivo
[2] = Selectivity index, ratio of IC50 for african green monkey Vero cells to IC50 for epimastigote of Trypanosoma cruzi Maracay; assay type: toxicity, cell-based; conditions: read-out: Selectivity Index
Trypanosoma cruzi [3] = assay: Effect on metabolic excretion in epimastigotes of Trypanosoma cruzi assessed as malate excretion level at IC25 concentration after 72 hrs by nuclear magnetic resonance spectroscopy analysis; assay type: ADME, organism-based
Trypanosoma cruzi [4] = assay: Effect on metabolic excretion in epimastigotes of Trypanosoma cruzi assessed as lactate excretion level at IC25 concentration after 72 hrs by nuclear magnetic resonance spectroscopy analysis; assay type: ADME, organism-based
Summary of the method: (§1)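 Epimastigote cultures started at 5 × 10^5 cells/mL and given drug at IC25, 72 h at 28 °C. Excreted metabolites assessed by 1H NMR of spent medium, compared with cell-free medium.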

Trypanosoma cruzi [5] = assay: Effect on metabolic excretion in epimastigotes of Trypanosoma cruzi assessed as succinate excretion level at IC25 concentration after 72 hrs by nuclear magnetic resonance spectroscopy analysis; assay type: ADME, organism-based; summary of the method: as §1
[6] = biological target: Superoxide dismutase [Cu-Zn] (Homo sapiens, UniProt P00441); assay: Inhibition of human Cu-Zn superoxide dismutase assessed as inhibition of NADPH reduction
Superoxide dismutase [Cu-Zn], sequence (P00441 whole entry): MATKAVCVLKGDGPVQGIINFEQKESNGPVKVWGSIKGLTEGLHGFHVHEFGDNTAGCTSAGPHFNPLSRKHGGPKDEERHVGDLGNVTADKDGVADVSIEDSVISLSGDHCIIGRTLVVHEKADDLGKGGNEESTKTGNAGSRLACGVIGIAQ
Summary of the method: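 Human erythrocyte CuZn-SOD, purchased, assayed by NAD(P)H oxidation; 1 U gives 50% inhibition of the rate. Compounds at 1, 10, 25, 50, 100 μM. IC50 by linear regression; five determinations; Newman-Keuls test.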

Trypanosoma cruzi [7] = assay: Effect on metabolic excretion in epimastigotes of Trypanosoma cruzi assessed as acetate excretion level at IC25 concentration after 72 hrs by nuclear magnetic resonance spectroscopy analysis; assay type: ADME, organism-based; summary of the method: as §1
Trypanosoma cruzi [8] = assay: Antitrypanosomal activity against epimastigotes of Trypanosoma cruzi assessed as change in ultrastructural morphological changes at IC25 concentration after 72 hrs by transmission electron microscopy; assay type: functional, organism-based
Summary of the method: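 Epimastigotes at 5 × 10^6 cells/mL cultured with drug at IC25 for 72 h. Pelleted at 400g, washed in PBS, then fixed in 2% formaldehyde-glutaraldehyde in 0.05 M cacodylate pH 7.4 for 2 h at 4 °C before transmission electron microscopy.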

[9] = Inhibition of Trypanosoma cruzi iron superoxide dismutase assessed as inhibition of NADPH reduction
Summary of the method: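 Maracay epimastigotes sonicated in sucrose/Tris/EDTA buffer, pH 7.8. Clarified supernatant taken through 35–85% ammonium sulfate cut, then desalted into 20 mM phosphate pH 7.8 with 1 mM EDTA. Activity measured by NAD(P)H oxidation; 1 U gives 50% inhibition of the rate. Compounds at 1, 10, 25, 50, 100 μM. IC50 by linear regression; five determinations; Newman-Keuls test.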

Trypanosoma cruzi [10] = assay: Effect on metabolic excretion in epimastigotes of Trypanosoma cruzi assessed as L-alanine excretion level at IC25 concentration after 72 hrs by nuclear magnetic resonance spectroscopy analysis; assay type: ADME, organism-based; summary of the method: as §1
Trypanosoma cruzi [11] = assay: Antitrypanosomal activity against trypomastigote of Trypanosoma cruzi infected in BALB/c mouse assessed as reduction of anti-Trypanosoma cruzi antibody level at 1 mg/kg, ip qd for 5 days measured after 120 days postinfection by ELISA; assay type: functional; conditions: route intraperitoneal
Summary of the method: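 Female BALB/c mice (6–8 weeks, 25–30 g; groups of four for serology) infected ip with 3 × 10^3 metacyclic forms. Dosed 1 mg/kg/day ip for five consecutive days, days 7–12 post-infection. Sera diluted 1:100 tested by ELISA against soluble T. cruzi epimastigote Fe-SOD antigen at days 40 and 120. Read at 490 nm; cutoff is negative-control mean + 3 SD.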

Trypanosoma cruzi [12] = assay: Antitrypanosomal activity against trypomastigote of Trypanosoma cruzi infected in BALB/c mouse assessed as reduction of parasitemia at 1 mg/kg, ip for 5 days measured after 40 days postinfection; assay type: functional, organism-based; design: dose 1 mg/kg
Summary of the method: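 Female BALB/c mice (6–8 weeks, 25–30 g), groups of five, infected ip with 3 × 10^3 metacyclic forms. Dosed 1 mg/kg/day ip for days 7–12 post-infection. Tail blood (5 μL) diluted 1:15 in citrate/lysis buffer pH 7.2; parasites counted in Neubauer chamber; deaths recorded every two days.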

Trypanosoma cruzi [13] = assay: Antitrypanosomal activity against trypomastigote of Trypanosoma cruzi infected in BALB/c mouse assessed as increase of host survival at 1 mg/kg, ip for 5 days administered 7 days after infection; assay type: functional
Summary of the method: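 Female BALB/c mice (6-8 weeks, 25-30 g) in groups of five were infected intraperitoneally with T. cruzi metacyclic forms, with circulating parasites confirmed on day 5 by microhematocrit. They were dosed intraperitoneally at 1 mg/kg/day for five consecutive days (days 7-12 post-infection) and compared with infected untreated and uninfected controls. Deaths were recorded every two days.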

Mus musculus [14] = assay: Toxicity in Trypanosoma cruzi infected BALB/c mouse assessed as hepatic destruction at 5 mg/kg, ip administered 90 days after postinfection by conventional light microscopic analysis; assay type: organism-based; design: dose 5 mg/kg, route intraperitoneal; conditions: in vivo, 2160 h
Summary of the method: (§2)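 Livers of infected mice dosed at 5 mg/kg, examined at 90 days post-infection. Paraffin sections 4–5 μm, stained with Giemsa, H&E and Masson's trichrome. Slides coded for blinded light microscopy, ≥30 fields per slide. Alterations scored 0–5.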

Mus musculus [15] = assay: Toxicity in Trypanosoma cruzi infected BALB/c mouse assessed as lymphocytic infiltration at 5 mg/kg, ip administered 90 days after postinfection by conventional light microscopic analysis; assay type: organism-based; design: dose 5 mg/kg, route intraperitoneal; conditions: in vivo, 2160 h; summary of the method: as §2
Vero = assay: Cytotoxicity against african green monkey Vero cells after 72 hrs by trypan blue assay; assay type: cell-based; conditions: Chlorocebus sabaeus
Summary of the method: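 Vero cells in MEM with 10% inactivated FCS, pH 7.2, 37 °C, 5% CO2. Seeded at 1 × 10^5 cells/mL and grown 2 days, then exposed 72 h to 1, 10, 25, 50 or 100 μM. Viability scored by trypan blue (0.1%) relative to control; IC50 obtained by linear regression.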

Trypanosoma cruzi [16] = assay: Antitrypanosomal activity against Trypanosoma cruzi infected in african green monkey Vero cells assessed as reduction of amastigote number per infected cell at IC25 after 10 days relative to control; assay type: functional; design: scale not given: the % may be the effect or the level left
Summary of the method: (§3)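 Vero cells seeded at 1 × 10^5 cells/well on coverslips and grown 2 days in MEM at 37 °C, 5% CO2. Infected with metacyclic forms at 10:1, obtained by culture in modified Grace's medium at 28 °C for 12 days. Drug present 6 h, then removed by washing; cultures grown 10 days with medium renewed every 48 h. Methanol-fixed, Giemsa-stained; >100 host cells counted; means of four determinations.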

Trypanosoma cruzi [17] = assay: Antitrypanosomal activity against epimastigote of Trypanosoma cruzi Maracay after 72 hrs; assay type: functional, organism-based
Summary of the method: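 Maracay strain epimastigotes in exponential phase, obtained in NNN medium with MEM and 20% inactivated FBS and then kept in monophasic MTL culture. Seeded at 2 × 10^6 parasites/mL with 1, 10, 25, 50 or 100 μM compound (0.01% DMSO). Parasites counted by Neubauer hemocytometer at 72 h; IC50 derived.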

Trypanosoma cruzi [18] = assay: Antitrypanosomal activity against Trypanosoma cruzi infected in african green monkey Vero cells assessed as reduction of parasite infection rate at IC25 after 10 days; assay type: functional; design: scale not given: the % may be the effect or the level left; summary of the method: as §3
Mus musculus [19] = assay: Toxicity in Trypanosoma cruzi infected BALB/c mouse assessed as small interstitial hemorrhage at 5 mg/kg, ip administered 90 days after postinfection by conventional light microscopic analysis; assay type: organism-based; design: dose 5 mg/kg, route intraperitoneal; conditions: in vivo, 2160 h; summary of the method: as §2
Mus musculus [20] = assay: Toxicity in Trypanosoma cruzi infected BALB/c mouse assessed as lymphocytic infiltration in portal tracts at 5 mg/kg, ip administered 90 days after postinfection by conventional light microscopic analysis; assay type: organism-based; design: dose 5 mg/kg, route intraperitoneal; conditions: in vivo, 2160 h; summary of the method: as §2
Trypanosoma cruzi [21] = assay: Antitrypanosomal activity against Trypanosoma cruzi infected in african green monkey Vero cells assessed as reduction of trypomastigote number per infected cell at IC25 after 10 days relative to control; assay type: functional; design: scale not given: the % may be the effect or the level left

Row | SMILES | Activity (Mus musculus [1]) | Activity (Trypanosoma cruzi [5]) [%] | IC50 [6] [µM] | Activity (Trypanosoma cruzi [7]) [%] | Activity (Trypanosoma cruzi [8]) | IC50 [9] [µM] | Activity (Trypanosoma cruzi [10]) [%] | deltaA (Trypanosoma cruzi [11]) [absorbance units] | Activity (Trypanosoma cruzi [12]) | Activity (Trypanosoma cruzi [13]) | Activity (Trypanosoma cruzi [16]) [%] | Activity (Trypanosoma cruzi [18]) [%] | Activity (Trypanosoma cruzi [21]) [%] | also measured
1 | c1ccc2cc3c(Nc4ccn[nH]4)nnc(Nc4ccn[nH]4)c3cc2c1 [1,4-BIS(3'-PYRAZOLYLAMINO)BENZO[G]PHTHALAZINE] | Non-toxic | -24 | 96.6 |  |  |  |  |  |  |  |  |  |  | selectivity ratio [2]: 2.99; Activity (Trypanosoma cruzi [3]): 100%; Activity (Trypanosoma cruzi [4]): -55%
2 | Clc1nnc(NCCCn2ccnc2)c2cc3ccccc3cc12 | Non-toxic | -49 | 129 | -26 | Active | 1.3 | 61 | -0.151 | Active | Active |  |  |  | 
3 | c1ccc2cc3c(NCCc4cnc[nH]4)nnc(NCCc4cnc[nH]4)c3cc2c1 | Non-toxic | -39 | 366 | -30 |  |  | 35 |  |  |  |  |  |  | 
4 | c1ccc2cc3c(NCCCn4ccnc4)nnc(NCCCn4ccnc4)c3cc2c1 | Non-toxic | -27 | 67.9 | -22 |  | 28.3 | 43 | 0.266 | Active | Active |  |  |  | 
5 | Clc1nnc(NCCc2c[nH]cn2)c2cc3ccccc3cc12 | Non-toxic | -37 | 787 | -18 | Active | 9.4 | 22 | -0.076 | Active | Active |  |  |  | Activity (Mus musculus [14]): Toxic; Activity (Mus musculus [15]): Toxic
6 | Clc1nnc(Nc2cc[nH]n2)c2cc3ccccc3cc12 | Non-toxic | 27 | 103 | -36 | Active | 17.2 |  | -0.228 | Active | Active | 56 | 68 | 63 | IC50 (Vero): 133 µM; selectivity ratio [2]: 7.58; Activity (Trypanosoma cruzi [4]): -61%; IC50 (Trypanosoma cruzi [17]): 17.5 µM; Activity (Mus musculus [19]): Toxic; Activity (Mus musculus [20]): Toxic
7 | c1ccc2cc3c(NCCc4c[nH]cn4)nnc(NCCc4c[nH]cn4)c3cc2c1 |  |  |  |  | Active | 29.6 |  | 0.044 | Active | Active |  |  |  | 
8 | O=C(Cn1ccnc1[N+](=O)[O-])NCc1ccccc1 [BENZNIDAZOLE] |  |  |  |  |  |  |  | 0.11 |  |  | 15 | 39 | 43 | Activity (Trypanosoma cruzi [13]; route intraperitoneal): 80%
9 | c1ccc2cc3c(Nc4cc[nH]n4)nnc(Nc4cc[nH]n4)c3cc2c1 [1,4-BIS(3'-PYRAZOLYLAMINO)BENZO[G]PHTHALAZINE] |  |  |  |  | Active | 22.9 |  | 0.138 | Active | Active | 40 | 63 | 53 | IC50 (Vero): 98.3 µM; IC50 (Trypanosoma cruzi [17]): 32.8 µM
